The source made the active and inactive calls. No cut-off for these calls is given here.
Organism: Homo sapiens
Test: Selectivity ratio of IC50 for COX1 to IC50 for COX2 in human whole blood
Type: tissue-based
Settings: not given
In short: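 COX-1: fresh heparinized human blood diluted 1:4 in RPMI, preincubated with compound (0.01–100 μmol/L final) for 5 min at 37 °C, then stimulated with calcium ionophore A-23187 for 15 min at 37 °C, with serum TXB2 read by EIA. COX-2: heparinized blood with compound for 5 min, then LPS (100 μg/mL final) for 24 h at 37 °C, with plasma PGE2 read by EIA. Ratio = IC50 COX-1/IC50 COX-2 (μM).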

Going from O=S(=O)(Nc1ccncc1Nc1cccc(Br)c1)C(F)(F)F to O=S(=O)(Nc1ccncc1Nc1cccc(Cl)c1)C(F)(F)F, the Ratio IC50 falls from 7.48 to 4.1.

First: CS(=O)(=O)Nc1ccncc1NC1CCCCC1
Second: CS(=O)(=O)Nc1ccncc1NC1CCCCCC1
The Ratio IC50 of the first is higher: 0.11 for the first, 0.07 for the second.

Compared with COc1cccc(Nc2cnccc2NS(=O)(=O)C(F)(F)F)c1, CCc1cccc(Nc2cnccc2NS(=O)(=O)C(F)(F)F)c1 is higher in Ratio IC50: 0.63 for the first, 2.84 for the second.

First: Cc1ccc(Nc2cnccc2NS(=O)(=O)C(F)(F)F)cc1
Second: O=S(=O)(Nc1ccncc1Nc1ccc(Br)cc1)C(F)(F)F
The Ratio IC50 of the first is lower: 0.38 for the first, 1.77 for the second.

Going from CS(=O)(=O)Nc1ccncc1Sc1ccccc1 to CS(=O)(=O)Nc1ccncc1Nc1ccccc1, the Ratio IC50 falls from 3.05 to 0.85.

Compared with O=S(=O)(Nc1ccncc1Nc1ccccc1)C(F)(F)F, O=S(=O)(Nc1ccncc1Nc1ccccc1Cl)C(F)(F)F is lower in Ratio IC50: 2 for the first, 0.09 for the second.

Going from Cc1ccc(Nc2cnccc2NS(C)(=O)=O)cc1 to COc1ccc(Nc2cnccc2NS(C)(=O)=O)cc1, the Ratio IC50 falls from 0.11 to 0.03.

First: O=S(=O)(Nc1ccncc1NC1CCCC1)C(F)(F)F
Second: O=S(=O)(Nc1ccncc1NC1CCCCCC1)C(F)(F)F
The Ratio IC50 of the first is lower: 0.31 for the first, 0.47 for the second.

Going from Cc1cccc(Nc2cnccc2NS(C)(=O)=O)c1 to CCc1ccc(Nc2cnccc2NS(C)(=O)=O)cc1, the Ratio IC50 rises from 0.29 to 0.33.

Compared with CS(=O)(=O)Nc1ccncc1Nc1ccccc1Cl, CCc1ccc(Nc2cnccc2NS(=O)(=O)C(F)(F)F)cc1 is higher in Ratio IC50: 0.05 for the first, 1.35 for the second.

Biological target: Prostaglandin G/H synthase 1 (Homo sapiens, UniProt P23219)
Type: tissue-based, Blood
Settings: not given

Chain of Prostaglandin G/H synthase 1 (P23219 whole entry): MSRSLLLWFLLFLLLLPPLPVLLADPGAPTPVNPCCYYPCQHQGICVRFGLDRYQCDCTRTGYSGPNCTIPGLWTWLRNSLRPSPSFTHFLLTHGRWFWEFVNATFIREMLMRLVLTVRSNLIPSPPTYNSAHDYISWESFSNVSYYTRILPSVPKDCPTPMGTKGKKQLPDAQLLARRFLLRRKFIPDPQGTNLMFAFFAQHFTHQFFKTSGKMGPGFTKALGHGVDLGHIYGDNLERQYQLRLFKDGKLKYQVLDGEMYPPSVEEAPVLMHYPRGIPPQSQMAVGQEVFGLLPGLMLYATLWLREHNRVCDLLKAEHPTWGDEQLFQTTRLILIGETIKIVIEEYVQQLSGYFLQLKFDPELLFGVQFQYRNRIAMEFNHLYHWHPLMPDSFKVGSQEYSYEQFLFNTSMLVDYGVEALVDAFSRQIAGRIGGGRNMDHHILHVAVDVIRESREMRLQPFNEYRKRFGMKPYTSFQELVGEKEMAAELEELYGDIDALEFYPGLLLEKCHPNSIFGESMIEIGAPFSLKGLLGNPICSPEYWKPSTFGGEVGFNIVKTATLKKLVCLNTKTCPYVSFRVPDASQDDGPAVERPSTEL

Compared with CS(=O)(=O)Nc1ccncc1NC1CCCCC1, CS(=O)(=O)Nc1ccncc1NC1CCCCCC1 is 3.5-fold higher in IC50: 270 nM for the first, 940 nM for the second. The first is the more potent here.

COc1cccc(Nc2cnccc2NS(=O)(=O)C(F)(F)F)c1 and O=S(=O)(Nc1ccncc1Nc1cccc(Cl)c1)C(F)(F)F are within 1.5-fold of each other in IC50: 1000 nM for the first, 1090 nM for the second.

First: Cc1ccc(Nc2cnccc2NS(=O)(=O)C(F)(F)F)cc1
Second: O=S(=O)(Nc1ccncc1Nc1ccc(Br)cc1)C(F)(F)F
The IC50 of the first is 9.4-fold lower: 170 nM for the first, 1600 nM for the second.

Compared with CCc1cccc(Nc2cnccc2NS(=O)(=O)C(F)(F)F)c1, CCc1ccc(Nc2cnccc2NS(=O)(=O)C(F)(F)F)cc1 is 1.8-fold higher in IC50: 690 nM for the first, 1220 nM for the second.

Going from O=S(=O)(Nc1ccncc1Nc1ccccc1Cl)C(F)(F)F to CS(=O)(=O)Nc1ccncc1Nc1ccccc1Cl, the IC50 rises from 190 nM to 480 nM (2.5-fold).

Going from Cc1ccc(Nc2cnccc2NS(C)(=O)=O)cc1 to COc1ccc(Nc2cnccc2NS(C)(=O)=O)cc1, the IC50 falls from 1310 nM to 560 nM (2.3-fold). The second is the more potent here.

First: O=S(=O)(Nc1ccncc1NC1CCCC1)C(F)(F)F
Second: O=S(=O)(Nc1ccncc1NC1CCCCCC1)C(F)(F)F
The IC50 of the first is 1.5-fold higher: 1150 nM for the first, 760 nM for the second.

Cc1cccc(Nc2cnccc2NS(C)(=O)=O)c1 and CS(=O)(=O)Nc1ccncc1Nc1ccccc1 are within 1.5-fold of each other in IC50: 2570 nM for the first, 2260 nM for the second.

Work on CCc1ccc(Nc2cnccc2NS(C)(=O)=O)cc1 yielded an IC50 of 2730 nM.

Test system: Rattus norvegicus
Test: Antiinflammatory activity against gamma carrageenan-induced pleurisy in Wistar rat assessed as inhibition of exudate production in pleural cavity at 5 mg/kg, ip administered 30 mins before gamma carrageenan challenge measured after 4 hrs
Type: functional
Settings: route intraperitoneal
In short: (§1)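 Male Wistar rats (at least three per group; table gives n = 3-6) received saline or drug ip 30 min before carrageenan. Under sodium pentobarbital anaesthesia (40 mg/kg ip), λ carrageenan (0.2 mL, 10 mg/mL) was injected into the right pleural cavity. After 4 h the rats were anaesthetized (pentobarbital 80 mg/kg ip), the cavity was rinsed with heparinized saline, and exudate was aspirated. Values are % inhibition of exudate, mean ± SE.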

Going from O=S(=O)(Nc1ccncc1Nc1cccc(Br)c1)C(F)(F)F to O=S(=O)(Nc1ccncc1Nc1cccc(Cl)c1)C(F)(F)F, the inhibition in vivo at 5 mg/kg falls from 42.1% to 16.1%.

Work on O=S(=O)(Nc1ccncc1Nc1ccccc1)C(F)(F)F yielded an inhibition in vivo at 5 mg/kg of 25.4%.

Test system: Rattus norvegicus
Test: Antiinflammatory activity against gamma carrageenan-induced pleurisy in Wistar rat assessed as inhibition of exudate production in pleural cavity at 10 mg/kg, ip administered 30 mins before gamma carrageenan challenge measured after 4 hrs
Type: functional
Settings: route intraperitoneal
In short: as §1

First: O=S(=O)(Nc1ccncc1Nc1cccc(Br)c1)C(F)(F)F
Second: O=S(=O)(Nc1ccncc1Nc1cccc(Cl)c1)C(F)(F)F
The inhibition in vivo at 10 mg/kg of the first is higher: 52.2% for the first, 40% for the second.

With O=S(=O)(Nc1ccncc1Nc1ccccc1)C(F)(F)F the inhibition in vivo at 10 mg/kg was 55.7%.

Test system: Rattus norvegicus
Test: Antiinflammatory activity against gamma carrageenan-induced pleurisy in Wistar rat assessed as inhibition of exudate production in pleural cavity at 20 mg/kg, ip administered 30 mins before gamma carrageenan challenge measured after 4 hrs
Type: functional
Settings: route intraperitoneal

First: O=S(=O)(Nc1ccncc1Nc1cccc(Br)c1)C(F)(F)F
Second: O=S(=O)(Nc1ccncc1Nc1cccc(Cl)c1)C(F)(F)F
The inhibition in vivo at 20 mg/kg of the first is higher: 64.5% for the first, 52.6% for the second.

For O=S(=O)(Nc1ccncc1Nc1ccccc1)C(F)(F)F, the inhibition in vivo at 20 mg/kg was 72.2%.

Test system: Rattus norvegicus
Test: Antiinflammatory activity against gamma carrageenan-induced pleurisy in Wistar rat assessed as decrease in exudate volume in pleural cavity at 5 mg/kg, ip administered 30 mins before gamma carrageenan challenge measured after 4 hrs
Type: functional, organism-based
Parameters: dose 5 mg/kg
Settings: not given
In short: as §1

O=S(=O)(Nc1ccncc1Nc1ccccc1)C(F)(F)F was tested, and the Activity was “inactive”.

Test system: Rattus norvegicus
Test: Antiinflammatory activity against gamma carrageenan-induced pleurisy in Wistar rat assessed as decrease in exudate volume in pleural cavity at 10 mg/kg, ip administered 30 mins before gamma carrageenan challenge measured after 4 hrs
Type: functional, organism-based
Parameters: dose 10 mg/kg
Settings: not given
In short: as §1

In the case of O=S(=O)(Nc1ccncc1Nc1cccc(Br)c1)C(F)(F)F, the Activity is reported as “Active”.
With O=S(=O)(Nc1ccncc1Nc1ccccc1)C(F)(F)F the Activity was “Active”.
For O=S(=O)(Nc1ccncc1Nc1cccc(Cl)c1)C(F)(F)F, the Activity was “Active”.

Test system: Rattus norvegicus
Test: Antiinflammatory activity against gamma carrageenan-induced pleurisy in Wistar rat assessed as decrease in exudate volume in pleural cavity at 20 mg/kg, ip administered 30 mins before gamma carrageenan challenge measured after 4 hrs
Type: functional, organism-based
Parameters: dose 20 mg/kg
Settings: not given
In short: as §1

In the case of O=S(=O)(Nc1ccncc1Nc1cccc(Br)c1)C(F)(F)F, the Activity is reported as “Active”.
O=S(=O)(Nc1ccncc1Nc1ccccc1)C(F)(F)F was tested, and the Activity was “Active”.
With O=S(=O)(Nc1ccncc1Nc1cccc(Cl)c1)C(F)(F)F the Activity was “Active”.

Biological target: T1, Prostaglandin G/H synthase 2 (Homo sapiens, UniProt P35354)
T1 sequence (P35354 whole entry): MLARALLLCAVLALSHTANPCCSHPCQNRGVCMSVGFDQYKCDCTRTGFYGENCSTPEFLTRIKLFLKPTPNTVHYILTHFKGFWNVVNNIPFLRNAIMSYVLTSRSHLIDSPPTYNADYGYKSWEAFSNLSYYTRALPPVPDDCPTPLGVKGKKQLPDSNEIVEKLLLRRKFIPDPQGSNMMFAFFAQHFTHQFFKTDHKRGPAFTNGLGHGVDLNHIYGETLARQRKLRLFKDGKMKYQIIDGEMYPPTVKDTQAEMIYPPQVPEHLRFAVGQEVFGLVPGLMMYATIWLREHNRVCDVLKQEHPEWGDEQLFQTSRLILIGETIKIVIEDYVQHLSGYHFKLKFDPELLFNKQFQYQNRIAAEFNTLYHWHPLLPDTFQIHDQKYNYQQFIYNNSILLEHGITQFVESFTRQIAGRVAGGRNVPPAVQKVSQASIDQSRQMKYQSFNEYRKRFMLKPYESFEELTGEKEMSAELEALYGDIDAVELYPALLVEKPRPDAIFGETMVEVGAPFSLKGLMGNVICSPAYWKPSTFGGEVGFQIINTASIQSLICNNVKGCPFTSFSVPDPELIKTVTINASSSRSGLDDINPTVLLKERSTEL
Settings: not given

First: CS(=O)(=O)Nc1ccncc1NC1CCCCC1
Second: CS(=O)(=O)Nc1ccncc1NC1CCCCCC1
The IC50 of the first is 5.5-fold lower: 2440 nM for the first, 13500 nM for the second. The first is the more potent here.

Compared with COc1cccc(Nc2cnccc2NS(=O)(=O)C(F)(F)F)c1, O=S(=O)(Nc1ccncc1Nc1cccc(Cl)c1)C(F)(F)F is 5.9-fold lower in IC50: 1580 nM for the first, 270 nM for the second. The second is the more potent here.

Going from Cc1ccc(Nc2cnccc2NS(=O)(=O)C(F)(F)F)cc1 to O=S(=O)(Nc1ccncc1Nc1ccc(Br)cc1)C(F)(F)F, the IC50 rises from 460 nM to 910 nM (2-fold). The first is the more potent here.

Going from CCc1cccc(Nc2cnccc2NS(=O)(=O)C(F)(F)F)c1 to CCc1ccc(Nc2cnccc2NS(=O)(=O)C(F)(F)F)cc1, the IC50 rises from 240 nM to 910 nM (3.8-fold).

Going from O=S(=O)(Nc1ccncc1Nc1ccccc1Cl)C(F)(F)F to CS(=O)(=O)Nc1ccncc1Nc1ccccc1Cl, the IC50 rises from 2110 nM to 9380 nM (4.4-fold). The first is the more potent here.

First: Cc1ccc(Nc2cnccc2NS(C)(=O)=O)cc1
Second: COc1ccc(Nc2cnccc2NS(C)(=O)=O)cc1
The IC50 of the first is 1.8-fold lower: 12000 nM for the first, 21600 nM for the second.

Going from O=S(=O)(Nc1ccncc1NC1CCCC1)C(F)(F)F to O=S(=O)(Nc1ccncc1NC1CCCCCC1)C(F)(F)F, the IC50 falls from 3740 nM to 1620 nM (2.3-fold).

First: Cc1cccc(Nc2cnccc2NS(C)(=O)=O)c1
Second: CS(=O)(=O)Nc1ccncc1Nc1ccccc1
The IC50 of the first is 3.3-fold higher: 8810 nM for the first, 2690 nM for the second.

For CCc1ccc(Nc2cnccc2NS(C)(=O)=O)cc1, the IC50 was 8150 nM.

From ChEMBL document CHEMBL1154327 (J Med Chem, 2009)
